Source: ChEMBL document CHEMBL1122708, “Preparation and antibacterial activities of new 1,2,3-diazaborine derivatives and analogues” (1984)
≈ marks a conversion by molar mass, not a printed value.

Tests used:
[1] = system: Neisseria gonorrhoeae; experiment: Minimum inhibitory concentration of compound against Neisseria gonorrhoeae W2; type: functional
Procedure, shortened: (§1)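 Agar dilution on Kellogg agar, 10⁶ colony forming units, incubated 20 h at 36 °C in 5% CO₂; MIC is the lowest concentration giving no visible growth.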

[2] = system: Escherichia coli; experiment: Antibacterial activity againist Escherichia coli 120 infected NMRI mice after peroral administration; type: functional; settings: po
Procedure, shortened: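 ED50 in NMRI mice infected intraperitoneally with E. coli 120; compound given orally immediately and 5 h after infection.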

[3] = system: Klebsiella pneumoniae; experiment: Minimum inhibitory concentration of compound against Klebsiella pneumoniae delta 217; type: functional
[4] = system: Neisseria gonorrhoeae; experiment: Minimum inhibitory concentration of compound against Neisseria gonorrhoeae AS 7720; type: functional; procedure, shortened: as §1
[5] = system: Escherichia coli; experiment: Minimum inhibitory concentration of compound against Escherichia coli delta 120; type: functional
[6] = system: Proteus mirabilis; experiment: Minimum inhibitory concentration against Proteus mirabilis delta 89; type: functional
[7] = system: Salmonella typhimurium; experiment: Minimum inhibitory concentration of compound against Salmonella Typhimurium delta 119; type: functional, Salmonella enterica subsp. enterica serovar Typhimurium; settings: Salmonella enterica
[8] = system: Klebsiella aerogenes; experiment: Minimum inhibitory concentration of compound against Enterobacter aerogenes delta 220; type: functional

Molecule `Cc1ccc(S(=O)(=O)N2N=Cc3sc(Br)cc3B2O)cc1` has an MIC [1] of 2 µg/mL (≈ 5.19 µM), an ED50 [2] of about 15 mg/kg and an MIC [3] of 1.56 µg/mL (≈ 4.05 µM). It also gave an MIC [4] of 0.5 µg/mL (≈ 1.3 µM), an MIC [5] of 6.25 µg/mL (≈ 16.2 µM) and an MIC [6] of 1.56 µg/mL (≈ 4.05 µM). The MIC [7] was 3.12 µg/mL (≈ 8.1 µM) and the MIC [8] was 25 µg/mL (≈ 64.9 µM).
Work on `Cc1ccc(S(=O)(=O)N2N=Cc3cc(C)sc3B2O)c(Cl)c1` yielded an MIC [1] of 1 µg/mL (≈ 2.82 µM), an ED50 [2] of 25 mg/kg and an MIC [3] of 3.12 µg/mL (≈ 8.8 µM). It also gave an MIC [4] of 1 µg/mL (≈ 2.82 µM), an MIC [5] of 50 µg/mL (≈ 141 µM) and an MIC [6] of 1.56 µg/mL (≈ 4.4 µM). The MIC [7] was 6.25 µg/mL (≈ 17.6 µM) and the MIC [8] was 50 µg/mL (≈ 141 µM).
Molecule `Cc1ccc(S(=O)(=O)N2N=Cc3ccc(Br)cc3B2O)cc1` has an MIC [1] of 8 µg/mL (≈ 21.1 µM), an ED50 [2] of about 30 mg/kg and an MIC [3] of 6.25 µg/mL (≈ 16.5 µM). The MIC [4] was 2 µg/mL (≈ 5.28 µM), the MIC [5] was 50 µg/mL (≈ 132 µM) and the MIC [6] was 12.5 µg/mL (≈ 33 µM). The MIC [7] was 6.25 µg/mL (≈ 16.5 µM) and the MIC [8] was over 50 µg/mL.
Work on `Cc1ccc(S(=O)(=O)N2N=Cc3c(ccc4ccccc34)B2O)cc1` yielded an MIC [1] of 8 µg/mL (≈ 22.8 µM), an ED50 [2] of over 100 mg/kg and an MIC [3] of 25 µg/mL (≈ 71.4 µM). For the same molecule, the MIC [4] was 2 µg/mL (≈ 5.71 µM), the MIC [5] was over 50 µg/mL and the MIC [6] was 3.12 µg/mL (≈ 8.91 µM). The MIC [7] was over 50 µg/mL and the MIC [8] was over 50 µg/mL.
Work on `Cc1ccc(S(=O)(=O)N2N=Cc3sc(Cl)cc3B2O)cc1` yielded an MIC [1] of 1 µg/mL (≈ 2.94 µM), an ED50 [2] of 28 mg/kg and an MIC [3] of 2.5 µg/mL (≈ 7.34 µM). The MIC [4] was 1 µg/mL (≈ 2.94 µM), the MIC [5] was 25 µg/mL (≈ 73.4 µM) and the MIC [6] was 1.56 µg/mL (≈ 4.58 µM). For the same molecule, the MIC [7] was 5 µg/mL (≈ 14.7 µM) and the MIC [8] was 50 µg/mL (≈ 147 µM).
`CS(=O)(=O)N1N=Cc2sccc2B1O` showed an MIC [1] of over 8 µg/mL, an ED50 [2] of 113 mg/kg and an MIC [3] of over 50 µg/mL. The MIC [4] was over 8 µg/mL, the MIC [5] was over 50 µg/mL and the MIC [6] was over 50 µg/mL. It also gave an MIC [7] of over 50 µg/mL and an MIC [8] of over 50 µg/mL.
In the case of `Cc1cc2c(s1)C=NN(S(=O)(=O)c1ccccc1C)B2O`, the MIC [1] is reported as 0.5 µg/mL (≈ 1.56 µM), the ED50 [2] is reported as 50 mg/kg and the MIC [3] is reported as 0.78 µg/mL (≈ 2.44 µM). The MIC [4] was 0.5 µg/mL (≈ 1.56 µM), the MIC [5] was 25 µg/mL (≈ 78.1 µM) and the MIC [6] was 1.56 µg/mL (≈ 4.87 µM). For the same molecule, the MIC [7] was 6.25 µg/mL (≈ 19.5 µM) and the MIC [8] was 50 µg/mL (≈ 156 µM).
`Cc1ccc(S(=O)(=O)N2N=Cc3cc(F)ccc3B2O)cc1` showed an MIC [1] of 8 µg/mL (≈ 25.1 µM), an ED50 [2] of about 25 mg/kg and an MIC [3] of 6.25 µg/mL (≈ 19.6 µM). The MIC [4] was 2 µg/mL (≈ 6.29 µM), the MIC [5] was 25 µg/mL (≈ 78.6 µM) and the MIC [6] was 6.25 µg/mL (≈ 19.6 µM). It also gave an MIC [7] of 6.25 µg/mL (≈ 19.6 µM) and an MIC [8] of over 50 µg/mL.
Work on `CC(=O)Nc1ccc(S(=O)(=O)N2N=Cc3sc(Br)cc3B2O)c(Cl)c1` yielded an MIC [1] of 1 µg/mL (≈ 2.16 µM), an ED50 [2] of 208 mg/kg and an MIC [3] of 3.12 µg/mL (≈ 6.75 µM). It also gave an MIC [4] of 1 µg/mL (≈ 2.16 µM), an MIC [5] of 50 µg/mL (≈ 108 µM) and an MIC [6] of 6.25 µg/mL (≈ 13.5 µM). The MIC [7] was 3.12 µg/mL (≈ 6.75 µM) and the MIC [8] was 25 µg/mL (≈ 54 µM).
With `Nc1ccc(S(=O)(=O)N2N=Cc3cc(Br)ccc3B2O)cc1` the MIC [1] was 2 µg/mL (≈ 5.26 µM), the ED50 [2] was 16 mg/kg and the MIC [3] was 1.56 µg/mL (≈ 4.1 µM). For the same molecule, the MIC [4] was 1 µg/mL (≈ 2.63 µM), the MIC [5] was 10 µg/mL (≈ 26.3 µM) and the MIC [6] was 0.78 µg/mL (≈ 2.05 µM). For the same molecule, the MIC [7] was 3.12 µg/mL (≈ 8.21 µM) and the MIC [8] was 25 µg/mL (≈ 65.8 µM).
`Cc1ccc2c(c1)C=NN(S(=O)(=O)c1ccc(N)cc1Cl)B2O` was tested, and the MIC [1] was 1 µg/mL (≈ 2.86 µM), the ED50 [2] was 14 mg/kg and the MIC [3] was 0.78 µg/mL (≈ 2.23 µM). It also gave an MIC [4] of 1 µg/mL (≈ 2.86 µM), an MIC [5] of 10 µg/mL (≈ 28.6 µM) and an MIC [6] of 0.39 µg/mL (≈ 1.12 µM). For the same molecule, the MIC [7] was 3.12 µg/mL (≈ 8.92 µM) and the MIC [8] was 10 µg/mL (≈ 28.6 µM).
`CCc1cc2c(s1)C=NN(S(=O)(=O)c1ccccc1Cl)B2O` gave an MIC [1] of 1 µg/mL (≈ 2.82 µM), an ED50 [2] of 49 mg/kg and an MIC [3] of 0.31 µg/mL (≈ 0.874 µM). The MIC [4] was 0.5 µg/mL (≈ 1.41 µM), the MIC [5] was 3.12 µg/mL (≈ 8.8 µM) and the MIC [6] was 0.39 µg/mL (≈ 1.1 µM). The MIC [7] was 0.78 µg/mL (≈ 2.2 µM) and the MIC [8] was 12.5 µg/mL (≈ 35.2 µM).
For `O=S(=O)(c1ccccc1Cl)N1N=Cc2cc(Br)sc2B1O`, the MIC [1] was over 8 µg/mL, the ED50 [2] was over 300 mg/kg and the MIC [3] was over 50 µg/mL. The MIC [4] was over 8 µg/mL, the MIC [5] was over 50 µg/mL and the MIC [6] was over 50 µg/mL. The MIC [7] was over 50 µg/mL and the MIC [8] was over 50 µg/mL.
`CC(=O)Nc1ccc(S(=O)(=O)N2N=Cc3cc(Br)ccc3B2O)c(Cl)c1` showed an MIC [1] of 2 µg/mL (≈ 4.38 µM), an ED50 [2] of 83 mg/kg and an MIC [3] of 3.12 µg/mL (≈ 6.83 µM). The MIC [4] was 1 µg/mL (≈ 2.19 µM), the MIC [5] was 50 µg/mL (≈ 110 µM) and the MIC [6] was 1.56 µg/mL (≈ 3.42 µM). It also gave an MIC [7] of 12.5 µg/mL (≈ 27.4 µM) and an MIC [8] of 50 µg/mL (≈ 110 µM).
`Cc1ccccc1S(=O)(=O)N1N=Cc2sc(Br)cc2B1O` was tested, and the MIC [1] was 0.5 µg/mL (≈ 1.3 µM), the ED50 [2] was 57 mg/kg and the MIC [3] was 3.12 µg/mL (≈ 8.1 µM). The MIC [4] was 0.5 µg/mL (≈ 1.3 µM), the MIC [5] was 25 µg/mL (≈ 64.9 µM) and the MIC [6] was 1.56 µg/mL (≈ 4.05 µM). For the same molecule, the MIC [7] was 6.25 µg/mL (≈ 16.2 µM) and the MIC [8] was 50 µg/mL (≈ 130 µM).
`Cc1ccc(S(=O)(=O)N2N=Cc3cc(Cl)ccc3B2O)cc1` gave an MIC [1] of 2 µg/mL (≈ 5.98 µM), an ED50 [2] of about 20 mg/kg and an MIC [3] of 6.25 µg/mL (≈ 18.7 µM). The MIC [4] was 1 µg/mL (≈ 2.99 µM), the MIC [5] was 25 µg/mL (≈ 74.7 µM) and the MIC [6] was 3.12 µg/mL (≈ 9.32 µM). It also gave an MIC [7] of 3.12 µg/mL (≈ 9.32 µM) and an MIC [8] of over 50 µg/mL.
